Hits are enriched below; roughly 2.8% of the tested compounds scored in any of these assays.
Biofilm kill mix = mixtures killing C. albicans biofilm. C. albicans biofilm persisters + clotrimazole, fluorescence viability; primary screen in compound mixtures of four per well. inhibition, % at 7.6 µM. 120,000 tested, 0.02% active;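 active = inhibition above 30.3% in the primary screen of four-compound pools, then above 30% when the compound was retested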;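 note: compounds exposed to preformed 24 h biofilms for 48 h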
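System: C. albicans CAF4-2 wild-type biofilms; Medium: RPMI/MOPS medium, pH 7.0; Reagent: Clotrimazole, 50 µg/mL; Times: biofilm formation 24 h, compound exposure 48 h, 37 °C; Detection: 2-h Alamar Blue fluorescence, 535/590 nm excitation/emission; Evaluation: percent inhibition of biofilm viability.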
Arbovirus anti = antivirals against arbovirus infection | arbovirus infection cell-based antiviral screen | inhibition, % at 10 µM | 200,000 tested, 0.37% active | AID 1251; in the data active = inhibition above about 30%
Mcl1 Bid PPI = Mcl-1/Bid interaction inhibition. 220,000 tested, 0.97% active. AID 1021. Q07820. inhibition, % at 21.7 µM. TR-FRET Mcl-1/Bid-Dy647 peptide binding, 1536-well;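 active = compounds that cut the binding signal by more than half at the single screening dose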;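 note: His-tagged Mcl-1 with europium anti-His antibody binding Bid BH3 peptide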
Target sequence (Q07820 whole entry, looked up): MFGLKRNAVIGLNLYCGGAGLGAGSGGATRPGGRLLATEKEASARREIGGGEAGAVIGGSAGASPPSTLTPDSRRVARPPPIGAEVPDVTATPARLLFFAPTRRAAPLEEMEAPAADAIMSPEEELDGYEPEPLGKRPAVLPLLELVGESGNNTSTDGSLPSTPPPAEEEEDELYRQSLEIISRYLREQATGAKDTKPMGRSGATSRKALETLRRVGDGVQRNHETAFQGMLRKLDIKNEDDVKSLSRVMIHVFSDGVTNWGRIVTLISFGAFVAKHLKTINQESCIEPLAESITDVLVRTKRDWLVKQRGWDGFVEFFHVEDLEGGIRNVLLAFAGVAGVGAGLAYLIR
Bim-Mcl-1 = inhibitors of Bim-Mcl-1 interaction, human; Q07820; Bead-based flow cytometry, Bim peptide-Mcl-1 binding; inhibition, % at 10 µM; 190,000 tested, 0.1% active; in the data active = inhibition above about 40%
Mcl1-Noxa inh = Mcl-1/Noxa interaction inhibition. TR-FRET Mcl-1/Noxa peptide binding, 2 h. inhibition, % at 21.7 µM. 220,000 tested, 1.5% active. AID 1022;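 active = compounds that cut the protein-peptide binding signal by more than 50% relative to plate controls in a single-dose test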;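 note: His-tagged Mcl-1 with rhodamine Noxa BH3 peptide and terbium anti-His antibody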
m-calpain inh = calpain II (pig) inhibition; inhibition, % at 16 µM; 220,000 tested, 0.37% active; purified calpain II, fluorogenic peptide substrate, 30 min; AID 1236;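 active = inhibition above about 50%, limit read from the data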
Numbers stand for hits; – = inactive; · = no result given.

SMILES	Biofilm kill mix	Arbovirus anti	Mcl1 Bid PPI	Bim-Mcl-1	Mcl1-Noxa inh	m-calpain inh
CCOC(=O)C1CCN(S(=O)(=O)c2ccc(NC(=O)OC)cc2)CC1	·	–	–	–	–	–
CCC(=O)N(Cc1cc(=O)[nH]c2ccccc12)c1ccc(C)cc1	–	·	–	·	–	–
Cc1sc2nc(CSc3ccc([N+](=O)[O-])c(C(F)(F)F)c3)[nH]c(=O)c2c1C	–	–	–	–	–	–
COc1cc(/C=C2/C(=O)NN(c3cccc(F)c3)C2=O)ccc1OC(=O)c1ccco1	–	–	–	–	–	–
COc1ccc(NC(=O)c2cc3c(=O)n(C)c4ccccc4c3s2)cc1OC	–	–	55	–	–	–
CC(C)c1ccc(S(=O)(=O)N2CCN(CCC(=O)Nc3ccc(N(C)C)cc3)CC2)cc1	·	–	–	–	72	–
Cn1ccnc1SCC(=O)Nc1sccc1C#N	·	–	–	–	–	–
CN(c1ccccc1)S(=O)(=O)c1cccc(C(=O)OCC(=O)NCCCN2CCCC2=O)c1	–	–	–	–	–	–
O=C(NC(Cc1c[nH]c2ccccc12)C(=O)O)c1ccccc1 (stereo not drawn)	·	–	–	–	–	–
COc1ccc(-c2nc(-c3ccc(NC(=O)c4ccc(Br)o4)cc3)no2)cc1OC	·	–	–	–	–	–
Cc1cc(N/N=C/c2ccc(O)cc2)nc(NS(=O)(=O)c2ccccc2)n1	–	–	–	–	53	–
Cc1cc(C)c(C)c(S(=O)(=O)ON2C(=O)c3ccccc3C2=O)c1C	·	–	–	–	–	–
Cc1ccc2c(c1)c1c(n2CC(O)Cn2nc(C)c(Br)c2C)CCCC1 (stereo not drawn)	·	–	–	–	–	–
Cc1cc(-c2ccco2)n2c(nc3ccccc32)c1C#N	·	–	96	–	–	–
O=C(CN1C(=O)C2CCCCC2C1=O)OCn1nnc2ccccc2c1=O (stereo not drawn)	–	–	–	–	–	–
CC1CCN(C2(O)C(=O)Nc3ccc(Br)cc32)CC1 (stereo not drawn)	–	–	–	93.0	–	–
COc1cc([N+](=O)[O-])ccc1N=Nc1c(N)[nH]n(-c2ccccc2)c1=O	–	–	–	–	–	–
CCOC(=O)C(C(=O)OCC)c1cc(Br)c2noc3c2c1C(=O)c1ccccc1-3	·	–	–	42	57	–
COc1cc(C2C(C#N)=C(N)Oc3cc(O)ccc32)cc(OC)c1OC (stereo not drawn)	·	–	60	–	–	–
O=C(NCCN1CCCCCC1)C1CCCN1S(=O)(=O)c1cccc2nsnc12 (stereo not drawn)	–	·	–	·	–	–
COc1cccc(CN(C)CC(=O)Nc2cccc(S(N)(=O)=O)c2)c1OC	–	–	–	–	–	–
COc1ccc(OC)c(-c2csc(NC(=O)c3ccc4c(c3)OCO4)n2)c1	–	–	–	–	–	–
FC(F)(F)c1cc(-c2ccccn2)nc2cc(-c3ccccc3)nn12	–	·	–	·	–	–
CCCCNC(=S)NCc1ccc2[nH]c3c(c2c1)CCCC3	–	–	–	–	–	63
Cc1ccc(CSc2nnc(NC(=O)C3COc4ccccc4O3)s2)cc1 (stereo not drawn)	·	56	–	–	–	–
SMILES	Biofilm kill mix	Arbovirus anti	Mcl1 Bid PPI	Bim-Mcl-1	Mcl1-Noxa inh	m-calpain inh
CN1CCN(C2=C(Cl)C(=O)C(c3cnc(N4CCCCC4)s3)=C(Cl)C2=O)CC1	–	–	79	–	98	–
CCn1c(C)nc2cc(C(N)=O)ccc21	–	·	–	·	–	–
CCOC(=S)SCC(=O)Nc1ncc(C)s1	–	·	–	·	–	–
Cc1ccc(-n2[nH]c(C)c(/C=N/Nc3ccc([N+](=O)[O-])cc3[N+](=O)[O-])c2=O)cc1C	–	–	–	–	54.5	–
CCCCN(CCCC)CCn1cnc2c([nH]c3ccc(OC)cc32)c1=O	·	–	–	–	55.2	–
O=C(N/N=C/c1ccc(Br)s1)c1c[nH]c2ccccc12	–	–	–	–	–	–
Nc1[nH]n(-c2ccccc2)c(=O)c1N=Nc1ccccc1[N+](=O)[O-]	·	–	–	–	60	–
CCOC(=O)c1c(NC(=O)CSc2ncnc3ccccc23)sc(C)c1C	–	–	59	–	–	–
O=C(O)CCn1cc(/C=C/C(=O)c2ccc(Cl)cc2)c(-c2ccc(Br)cc2)n1	–	46	–	–	–	–
Cc1c(N=C2SCC(=O)N2/N=C\c2ccc(Br)cc2)c(=O)n(-c2ccccc2)n1C	–	–	–	–	–	–
COc1ccccc1NC(=O)c1c(Nc2ccccc2F)sc(C(=O)Nc2cccc(Cl)c2)c1N	–	–	–	–	–	–
CC(C)Sc1nc(N)c2c3c(sc2n1)CN(C)CC3	·	–	–	–	58	–
Cc1nnc(NC(=O)Cn2nc(C)c3ccccc3c2=O)s1	–	–	–	–	–	–
CCOC(=O)C1=C(CNCCOc2ccc(OC)cc2)NC(=O)NC1c1ccc2c(c1)OCO2 (stereo not drawn)	–	–	–	–	–	–
N#CC(c1ccc(Cl)cc1)N1CCOCC1 (stereo not drawn)	–	–	–	–	–	–
O=C(N/N=C/c1ccc(Cl)c([N+](=O)[O-])c1)c1ccc2nc[nH]c2c1	·	–	–	–	–	–
Cc1cccc(N2CCN(c3ccc(NC(=O)/C=C(/C(=O)O)c4ccccc4)cc3)CC2)c1	·	–	–	–	52	–
Cc1cccc(C(=O)NCC(=O)N2CC(=O)Nc3ccccc32)c1	–	–	–	–	–	–
CC(=O)Nc1sc(N/N=C\c2cccc(Cl)c2)nc1-c1cccs1	–	–	–	–	–	–
OC(CNC1CCCc2ccccc21)COc1ccc2ccccc2c1 (stereo not drawn)	–	–	52	–	–	–
C=CCn1c(=NC(=O)c2ccc(S(=O)(=O)N3CCCc4ccccc43)cc2)sc2cc(S(N)(=O)=O)ccc21	–	–	–	–	54	–
Cc1cc(S(=O)(=O)N2CCCCCC2)c(Cl)cc1Cl	·	–	–	–	–	–
O=C(NCC(=O)N1CCN(S(=O)(=O)c2cccs2)CC1)c1ccc(Cl)cc1	–	–	–	–	–	–
Cc1sc(NC(=O)c2cc(-c3ccccc3)nc3ccccc23)c(C(N)=O)c1C	–	–	–	–	–	–
Clc1nc2nc3n(c2nc1Cl)CCC3	–	·	–	·	–	–
SMILES	Biofilm kill mix	Arbovirus anti	Mcl1 Bid PPI	Bim-Mcl-1	Mcl1-Noxa inh	m-calpain inh
O=S(=O)(N/N=C/c1cn(Cc2ccccc2)c2ccccc12)c1ccccc1	·	–	–	–	–	–
Cc1cccc2cc(CN(Cc3ccccc3)C(=O)c3cccc(F)c3)c(Cl)nc12	·	–	–	–	–	–
CCC(=O)Oc1ccc(C(=O)Nc2c[nH]c(=O)[nH]c2=O)cc1	–	–	–	–	–	–
O=C(OCn1nnc2ccccc2c1=O)C1CCCCC1	·	–	–	–	54	–
COc1ccc(-c2nnc(-c3ccc(Br)o3)o2)cc1OC	·	34	–	–	–	–
CCC1=NN2C(=N)/C(=C\c3cccn3-c3ccc(C)c(C)c3)C(=O)N=C2S1	–	–	–	–	–	–
COc1ccccc1C(CC(=O)Nc1ccc(C)c(C)c1)c1ccc(OC(C)C)cc1 (stereo not drawn)	–	–	–	–	55	–

Source: PubChem BioAssay (several laboratories)
